Sampled rows, rich in hits. Any-hit rate of the full collection: about 1.7%.
SUMO1-SIM PPI: alters human SUMO1 binding to SIM partners. 360,000 compounds, 0.33% hits. P63165. SUMO1 binding to a labelled peptide, TR-FRET, 1 h. inhibition, % at 20 µM; in the data active means inhibition above about 37%
Scp1 inh: inhibitors of human Scp-1 phosphatase; Q9GZU7; Recombinant Scp1, phosphopeptide, malachite green phosphate absorbance; inhibition, % at 20 µM; 340,000 compounds, 0.88% hits;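 active means inhibition above about 50% at 20 µM, limit read from the data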;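 further: plate controls were DMSO wells with enzyme for no effect and wells lacking enzyme for full effect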
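Incubation: 45 min enzyme reaction at room temperature / System: truncated SCP-1 phosphatase (76-261aa) / Reagent: Phospho 17-mer peptide substrate / Buffer or medium: Acidic Tris acetate buffer with magnesium and detergent / Signal: absorbance at 630 nm / Doses: one concentration, 20 µM, with 1.0% DMSO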
LMPTP block: LMPTP (human) inhibition; P24666; recombinant LMPTP-A, OMFP fluorogenic substrate, fluorescence intensity; inhibition, % at 20 µM; 360,000 compounds, 0.22% hits; AID 651560;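 active means compounds that cut the enzyme signal by at least half of the control window in the single-dose screen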;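 further: plate controls were DMSO wells with enzyme plus substrate for no effect and substrate without enzyme for full effect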
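Test system: LMPTP-A, protein tyrosine phosphatase of low molecular weight; Input: 0.625 nM enzyme; Incubation: 50 min dark incubation at room temperature; Signal: endpoint fluorescence intensity from OMFP dephosphorylation; Read-out basis: % inhibition versus control wells.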
DSG3 Ab inh: inhibitors of pemphigus antibody binding to human desmoglein-3. DSG3-coupled beads, scFv-anti-DSG3-GFP binding, flow cytometry; active compounds read low. binding (percent of control), % at 10 µM. 310,000 compounds, 0.48% hits;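 active means binding more than 3 SD below its plate's average and above zero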;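 further: hits lower antibody fragment binding to DSG3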
Target sequence (P32926 whole entry, looked up, the tested form may be a part): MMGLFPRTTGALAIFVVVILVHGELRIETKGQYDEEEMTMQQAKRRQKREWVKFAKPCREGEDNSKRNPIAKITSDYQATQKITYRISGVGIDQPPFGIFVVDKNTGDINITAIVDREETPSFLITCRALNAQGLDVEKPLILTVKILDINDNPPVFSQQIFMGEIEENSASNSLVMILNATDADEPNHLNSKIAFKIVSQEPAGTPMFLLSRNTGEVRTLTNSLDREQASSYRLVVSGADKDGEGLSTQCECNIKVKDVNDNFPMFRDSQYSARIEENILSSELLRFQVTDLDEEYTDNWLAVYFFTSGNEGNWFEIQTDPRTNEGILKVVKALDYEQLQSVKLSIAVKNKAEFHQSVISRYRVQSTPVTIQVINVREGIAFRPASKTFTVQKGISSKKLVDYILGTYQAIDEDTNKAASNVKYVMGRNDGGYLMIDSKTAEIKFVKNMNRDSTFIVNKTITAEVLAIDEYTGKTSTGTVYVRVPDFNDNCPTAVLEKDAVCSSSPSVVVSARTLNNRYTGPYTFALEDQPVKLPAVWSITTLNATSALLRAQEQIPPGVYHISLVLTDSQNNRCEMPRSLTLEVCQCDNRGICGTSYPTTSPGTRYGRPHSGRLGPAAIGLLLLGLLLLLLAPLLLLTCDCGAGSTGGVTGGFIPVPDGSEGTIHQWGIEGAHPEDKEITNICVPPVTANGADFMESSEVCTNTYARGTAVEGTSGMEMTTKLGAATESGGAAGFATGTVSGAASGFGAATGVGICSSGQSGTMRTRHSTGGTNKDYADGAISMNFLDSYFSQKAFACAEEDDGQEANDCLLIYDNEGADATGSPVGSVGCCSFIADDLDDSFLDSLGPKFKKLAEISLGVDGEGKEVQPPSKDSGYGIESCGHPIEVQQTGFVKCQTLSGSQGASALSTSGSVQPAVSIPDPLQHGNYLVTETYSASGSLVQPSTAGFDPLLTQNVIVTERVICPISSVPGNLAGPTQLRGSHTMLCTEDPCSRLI
STEP block: STEP (human) phosphatase inhibition. recombinant STEP, OMFP fluorogenic substrate, fluorescence. AID 588621. 360,000 compounds, 0.25% hits. inhibition, % at 20 µM. P54829;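 active means inhibition at 20 µM, scaled per plate between control wells, above about 37%, limit read from the data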;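 further: 0% = DMSO with enzyme and substrate and 100% = substrate only without enzyme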
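System: STEP (striatal-enriched tyrosine phosphatase) enzyme, cell-free; medium: Bis-Tris pH 6.0 buffer with DTT, detergent; dosing: 20 µM, 1% DMSO; times: reaction 20 min, ambient temperature; detection: fluorescence, 480/540 nm; read-out basis: normalized % inhibition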
Numbers without * were called inactive; · = no result shown.

SMILES | SUMO1-SIM PPI | Scp1 inh | LMPTP block | DSG3 Ab inh | STEP block
CCCNC(=O)C1CCN(S(=O)(=O)c2ccc3[nH]c(=O)ccc3c2)CC1 | 4.0 | -1.2 | -2.2 | 102.2 | 2.3
CC1CCCN(S(=O)(=O)c2ccc(S(=O)(=O)N3CCC4(CC3)OCCO4)cc2)C1 (stereo not given) | 2.4 | -1.3 | -0.4 | 68.1* | 1.4
Cc1cc(C(=O)O)ccc1-c1ccc(/C=C2\SC(=O)N(CC(=O)Nc3ccc4c(c3)OCO4)C2=O)o1 | 72.8* | · | 79.5* | · | 64.3*
Cc1ccc(-n2nnc3c(=O)n(CC(=O)c4ccccc4)cnc32)cc1 | -0.7 | -4.8 | 13.3 | 99.4 | 2.0
CCn1cc(C(=O)O)c(=O)c2cc(F)c(N3CCN(C(=S)NC(=O)c4ccc(F)cc4)CC3)cc21 | 5.7 | 18.8 | 67.6* | 88.5 | 2.2
Cc1ccc(C)n1-c1sccc1C(=O)O | 66.3* | 79.9* | 40.3 | 91.3 | 75.0*
COc1ccc(N2CCN(C(=O)COC(=O)/C=C/c3ccc(OC(F)F)cc3)CC2)cc1 | -0.1 | -1.1 | 1.0 | 89.8* | 1.2
COc1ccc(C2NCCc3c2[nH]c2ccccc32)cc1COc1ccc(F)cc1 (stereo not given) | -3.4 | 12.3 | 1.4 | 94.9 | 3.0
COC(=O)C1=C(C)NC=C([N+](=O)[O-])C1c1ccc(OC)cc1 (stereo not given) | -2.8 | -9.6 | 0.7 | 94.3 | 2.3
Cc1ccc(CSc2nnc(Nc3ccc(C)cc3)s2)cc1 | 3.4 | -9.0 | 0.0 | 67.1* | 3.7
O=C1CSC(c2ccc(F)cc2)N1c1nc2ccccc2s1 (stereo not given) | -1.6 | -5.2 | 1.8 | 119.8 | 1.2
Cc1ccc(NC(=O)Nc2ccc3c(c2)OCO3)nc1 | 1.9 | 1.0 | -1.2 | 6.9* | -0.4
CC1(C)Cc2ccccc2C(/C(=N\Nc2cccc(Cl)c2)C(N)=O)=N1 | -4.3 | -7.8 | 2.6 | 67.8* | -1.3
CCn1cc(C(=O)O)c(=O)c2cc(F)c(N3CCN(C(=S)NC(=O)c4ccccc4Br)CC3)cc21 | 35.7 | -10.3 | 67.6* | 108.1 | 0.2
Cc1ccc(-n2ncc3c(=O)[nH]c(SCC(=O)N4CCN(c5ccccc5)CC4)nc32)cc1 | 1.0 | 3.2 | -0.7 | -32.3* | -2.1
Cc1cc(=O)[nH]c(SCC(=O)NCc2ccco2)n1 | 22.7 | 67.0* | 0.0 | 103.0 | 4.4
CCc1cccc(NC(=O)CCCN2C(=O)NC(C)(C)C2=O)c1 | -1.2 | -10.4 | -1.8 | 98.8 | -4.0
O=C(CCNC(=O)c1ccccc1Cl)NCC1CCCO1 (stereo not given) | 6.8 | -11.1 | -0.8 | 104.3 | 2.5
CCc1nnc(NC(=O)CSc2sc3c(O)cc(=O)[nH]c3c2C#N)s1 | 40.3* | 95.2* | 32.0 | 93.9 | 33.2
COC(=O)C1C2C=CC(C3CC23)C1C(=O)OCC(=O)c1ccc(OC)cc1 (stereo not given) | -0.8 | -5.2 | -1.8 | · | -4.1
CCOC(=O)CSc1nc(-c2ccccc2)nc2ccc(C)cc12 | 4.1 | -0.8 | 2.0 | 76.5* | 1.8
Cc1cc(=O)n(Nc2ccccc2)c(O)c1C#N | 9.5 | · | 0.3 | 64.4* | 2.5
Cc1ccc(N2CCC(N3CCN(C4CCCCC4)C(CCO)C3)CC2)cc1 (stereo not given) | -1.1 | -3.7 | -0.4 | 99.4 | 2.0
CCCSc1nc2c([nH]1)c(=O)n(C)c(=S)n2C | 3.2 | -7.6 | -0.7 | · | -0.6
CC1CCCCN1S(=O)(=O)c1ccc(C(=O)Nc2ccccc2-c2nc3ccccc3[nH]2)cc1 (stereo not given) | 1.4 | -17.2 | 1.8 | 114.7 | 1.5
SMILES | SUMO1-SIM PPI | Scp1 inh | LMPTP block | DSG3 Ab inh | STEP block
CCN1CCN(CC(O)COc2ccc3c(c2)CCC3)CC1 (stereo not given) | -1.2 | -4.1 | -4.8 | 100.2 | 2.0
Cc1ccc(NC(=O)CCCN2C(=O)/C(=C/C=C/c3ccccc3)SC2=S)cc1 | 1.3 | -7.3 | 1.3 | 85.0* | 0.9
O=C(CSc1ccc(-c2ccncc2)nn1)N1CCN(c2ccccc2)CC1 | -3.4 | -0.3 | 1.2 | 115.9 | 1.9
O=C(COc1ccccc1Br)Nc1ccccc1C(F)(F)F | -2.3 | -4.7 | -1.7 | 92.0 | -1.4
COc1cccc(C2c3c(oc4ccccc4c3=O)C(=O)N2Cc2ccco2)c1 (stereo not given) | -1.4 | -5.4 | -1.3 | 67.5* | -0.3
CCOc1ccccc1OCC(=O)Oc1ccc(C)c(C)c1 | 0.6 | -5.7 | 2.2 | 106.1 | 2.0
CN(C)c1ccc(/C=C/c2ccc3c4ccccc4ccc3[n+]2-c2ccccc2)cc1 | 37.1 | 6.3 | 98.0* | 77.5 | 16.3
CN(C)c1ccc(/C=C/c2cccc[n+]2[O-])cc1 | -15.8 | -6.6 | -1.5 | 93.3 | 0.4
CCC(=O)Nc1c(C#N)c2nc3ccccc3nc2n1-c1ccc(C)cc1 | -14.2 | -2.5 | -0.1 | 91.4 | 2.4
COCC(=O)Nc1cc(C)c2c(=O)oc3ccccc3c2n1 | 1.0 | 12.9 | 0.4 | 100.2 | -2.7
Cc1ccc(C(=O)NC(=S)NCC(=O)c2ccccc2)cc1 | 0.1 | -7.2 | 1.0 | -20.1* | -3.0
Cc1c(N2C(=O)c3ccc(Br)cc3C2=O)c(=O)n(-c2ccccc2)n1C | -6.7 | -5.0 | -0.4 | · | -5.9
CCOc1cc2c(C#N)c(N(CC)CC)nc(N)c2c(N)n1 | 48.9* | 1.7 | 19.6 | 111.4 | 7.5
COc1ccc2nc3cc(Cl)ccc3c(Nc3cc(CN4CCCC4)c(O)c(CN4CCCC4)c3)c2n1 | -60.0 | · | 50.1* | · | 14.3
N#CC(=C(O)CN1CCN(c2ccccc2F)CC1)c1nc(-c2ccccc2)cs1 | 0.1 | 1.9 | -3.3 | · | -1.7
COc1cccc(C(O)c2nc(/C=C/c3ccc(C(F)(F)F)cc3)cs2)c1 (stereo not given) | -4.0 | · | 5.4 | · | -1.7
Cc1ccc(-c2nc3ncccc3o2)cc1NC(=O)C(C)C | 0.7 | 0.3 | -0.4 | 102.5 | -1.0
O=C(O)c1cccc(-n2cccc2/C=C2/NC(=O)N(c3ccc(Cl)cc3)C2=O)c1 | 106.5* | 80.6* | 81.4* | 40.6* | 93.9*
CCCCCC(=O)Nc1nc(C)c(-c2csc(Nc3cc(Cl)ccc3OC)n2)s1 | 11.7 | 4.0 | 1.3 | 78.6* | 1.1
COc1ccc2[nH]c(=O)c(CNc3cccc(C)c3)cc2c1 | -1.7 | -1.9 | 3.9 | 99.2 | -1.7
COc1ccc(NC(=O)c2cc3c(CO)cnc(C)c3oc2=Nc2cccc(C)c2)c(OC)c1 | -1.6 | 0.8 | -1.8 | 120.0 | 0.4
CSc1ncccc1C(=O)OCc1ccc([N+](=O)[O-])cc1 | -13.5 | -4.0 | -0.9 | 79.4* | 1.9
O=C(/C=C/c1cccc(F)c1)N1CCc2ccccc21 | -1.4 | -4.6 | 1.1 | 18.1* | -2.0
COc1cc(OC)cc(C(=O)Nc2cc(-c3cn4cccnc4n3)ccc2C)c1 | -17.7 | -8.9 | -1.1 | -10.7* | -1.0
O=C(CCN1CCN(c2ccccc2)CC1)N/N=C/c1ccc(O)c(O)c1O | 22.8 | 1.2 | 66.8* | 80.2* | 3.8

Screening results: PubChem, several laboratories
